What was measured:
[1] = Cytotoxicity against mock-infected human MT4 cells after 96 hrs by MTT assay; assay type: cell-based
Outline: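 Exponentially growing MT-4 cells were seeded at 1 × 10^5 cells/mL in RPMI-1640 with 10% FBS and held at 37 °C, 5% CO2 with serial compound dilutions. Viability was read by MTT after 96 h. CC50 from linear regression against untreated controls.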

[2] = system: Human immunodeficiency virus 1; experiment: Antiviral activity against HIV1 infected in human MT4 cells assessed as inhibition of virus-induced cytopathogenicity after 4 days by MTT assay; assay type: functional, organism-based; conditions: Human immunodeficiency virus 1, MT4, 96 h
Outline: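 MT-4 cells (1 × 10^4/well in RPMI) were infected acutely with HIV-1 IIIB, 100 CCID50 (m.o.i. 0.01), with serial dilutions from 100 µM, 1:5. After 4 days at 37 °C, protection from virus-induced cytopathogenicity was read by MTT. EC50 came from linear regression against untreated controls.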

[3] = Cytotoxicity against mock-infected MDBK cells after 48 to 96 hrs by MTT assay; assay type: cell-based, Bos taurus; conditions: cattle
Outline: (§1)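 Mock-infected MDBK (6 × 10^5 cells/mL; MEM-E, 10% horse serum, 1 mM pyruvate) or BHK (1 × 10^6 cells/mL; MEM-E, 10% FBS) cells were incubated at 37 °C, 5% CO2 with serial dilutions from 100 µM, 1:5. Viability by MTT after 48–96 h. CC50 from linear regression against untreated controls.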

[4] = system: Bovine viral diarrhea virus 1; experiment: Antiviral activity against Bovine viral diarrhea virus infected in MDBK cells assessed as inhibition of virus-induced cytopathogenicity after 3 to 4 days by MTT assay; assay type: functional, organism-based; conditions: Bovine viral diarrhea virus isolates and strains
[5] = Cytotoxicity against mock-infected BHK21 cells after 48 to 96 hrs by MTT assay; assay type: functional; conditions: Mesocricetus auratus, BHK-21; outline: as §1
Yellow fever virus = experiment: Antiviral activity against Yellow fever virus infected in BHK21 cells assessed as inhibition of virus-induced cytopathogenicity after 3 to 4 days by MTT assay; assay type: functional, organism-based; conditions: BHK-21
Reovirus sp. = experiment: Antiviral activity against Reovirus type-1 infected in BHK21 cells assessed as inhibition of virus-induced cytopathogenicity after 3 to 4 days by MTT assay; assay type: functional, organism-based; conditions: BHK-21
[6] = Cytotoxicity against mock-infected african green monkey Vero 76 cells after 48 to 96 hrs by MTT assay; assay type: cell-based; conditions: chlorocebus sabaeus, mock-infected Vero 76 cells
Coxsackievirus B5 = experiment: Antiviral activity against Coxsackievirus B5 infected in african green monkey Vero 76 cells assessed as reduction in plaque number after 3 days by plaque reduction assay; assay type: functional, organism-based; conditions: Enterovirus B, 72 h
Poliovirus 1 = experiment: Antiviral activity against Poliovirus type 1 Sabin strain infected in african green monkey Vero 76 cells assessed as reduction in plaque number after 2 days by plaque reduction assay; assay type: functional, organism-based; conditions: Enterovirus C, 48 h
[7] = system: Respiratory syncytial virus; experiment: Antiviral activity against Respiratory syncytial virus infected in african green monkey Vero 76 cells assessed as reduction in plaque number after 5 days by plaque reduction assay; assay type: functional, organism-based; conditions: human respiratory syncytial virus, 120 h
[8] = system: Vesicular stomatitis virus; experiment: Antiviral activity against Vesicular stomatitis virus infected in african green monkey Vero 76 cells assessed as reduction in plaque number after 2 days by plaque reduction assay; assay type: functional, organism-based; conditions: 48 h
Vaccinia virus = experiment: Antiviral activity against Vaccinia Virus infected in african green monkey Vero 76 cells assessed as reduction in plaque number after 3 days by plaque reduction assay; assay type: functional, organism-based; conditions: Orthopoxvirus vaccinia, 72 h
Human alphaherpesvirus 1 = experiment: Antiviral activity against HSV1 infected in african green monkey Vero 76 cells assessed as reduction in plaque number after 3 days by plaque reduction assay; assay type: functional, organism-based; conditions: Human alphaherpesvirus 1, Vero, 72 h
[9] = Selectivity index, ratio of CC50 for african green monkey Vero 76 cells to EC50 for Coxsackievirus B5; assay type: toxicity, cell-based; conditions: read-out: Ratio CC50/EC50
Outline: (§2)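 Mock-infected Vero-76 cells were tested in parallel on the same 24-well plates as the plaque assays (seeding 4 × 10^5 cells/mL, D-MEM with FBS), with serial compound dilutions at 37 °C, 5% CO2. Viability was read after 48–96 h by crystal violet staining. CC50 by linear regression; selectivity index = Vero-76 CC50/EC50 for CVB-5 or RSV.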

[10] = Selectivity index, ratio of CC50 for african green monkey Vero 76 cells to EC50 for Respiratory syncytial virus; assay type: toxicity, cell-based; conditions: read-out: Ratio CC50/EC50; outline: as §2

Row | Compound | CC50 at 96 h [1] | EC50 [2] | CC50 [3] | EC50 [4] | CC50 [5] | EC50 (Yellow fever virus) | EC50 (Reovirus sp.) | CC50 [6] | EC50 (Coxsackievirus B5) | EC50 (Poliovirus 1) | EC50 [7] | EC50 [8] | EC50 (Vaccinia virus) | EC50 (Human alphaherpesvirus 1) | selectivity ratio [9] | selectivity ratio [10]
1 | COCCn1c(Cc2ccc(Cl)c(Cl)c2)nc2cc(C(F)(F)F)ccc21 | > 100 µM | > 100 µM | > 100 µM | > 100 µM | > 100 µM | > 100 µM | > 100 µM | > 100 µM | 12 µM | > 100 µM | > 100 µM | > 100 µM | > 100 µM | > 100 µM | > 8.33 | –
2 | c1ccc2[nH]c(SC[C@@H]3CCCN4CCCC[C@H]34)nc2c1 | > 100 µM | > 100 µM | > 100 µM | > 100 µM | > 100 µM | > 100 µM | > 100 µM | > 100 µM | 48 µM | > 100 µM | > 100 µM | > 100 µM | > 100 µM | > 100 µM | > 2.08 | –
3 | Cc1nc2cc(C(F)(F)F)ccc2n1C[C@@H]1CCCN2CCCC[C@H]12 | > 100 µM | > 100 µM | > 100 µM | > 100 µM | > 100 µM | 27 µM | > 100 µM | > 100 µM | 47 µM | > 100 µM | > 100 µM | > 100 µM | 23 µM | > 100 µM | > 2.13 | –
4 | FC(F)(F)c1ccc2c(c1)nc(CC1CCCC1)n2C[C@@H]1CCCN2CCCC[C@H]12 | 11 µM | > 100 µM | 35 µM | > 100 µM | 32 µM | > 100 µM | > 100 µM | > 100 µM | 11 µM | > 100 µM | > 100 µM | > 100 µM | > 100 µM | > 100 µM | > 9.09 | –
5 | c1ccc2[nH]c(CC3CCCC3)nc2c1 | > 100 µM | > 100 µM | > 100 µM | > 100 µM | > 100 µM | > 100 µM | > 100 µM | > 100 µM | 21 µM | > 100 µM | > 100 µM | > 100 µM | > 100 µM | > 100 µM | > 4.76 | –
6 | c1ccc(-n2c(C[C@H]3CCCN4CCCC[C@H]34)nc3ccccc32)cc1 | 42 µM | > 100 µM | 90 µM | 44 µM | 29 µM | > 100 µM | > 100 µM | > 100 µM | 17 µM | 73 µM | 7 µM | > 100 µM | > 100 µM | > 100 µM | > 5.88 | > 14.3
7 | O=c1cnn([C@@H]2O[C@H](CO)[C@@H](O)[C@H]2O)c(=O)[nH]1 [6-AZAURIDINE] | – | – | > 100 µM | > 100 µM | > 100 µM | > 100 µM | > 100 µM | 20 µM | > 100 µM | > 100 µM | – | > 100 µM | – | > 100 µM | – | 16.7
8 | COc1c(C)c2c(c(O)c1C/C=C(\C)CCC(=O)O)C(=O)OC2 [MYCOPHENOLIC ACID] | – | – | – | > 100 µM | > 100 µM | > 100 µM | > 100 µM | 20 µM | > 100 µM | > 100 µM | – | – | 2 µM | > 100 µM | – | 33.3
9 | NC(=O)c1ncn([C@@H]2O[C@H](CO)[C@@H](O)[C@H]2O)n1 [RIBAVIRIN] | – | – | > 100 µM | 8 µM | > 100 µM | > 100 µM | > 100 µM | > 100 µM | > 100 µM | > 100 µM | – | > 100 µM | > 100 µM | > 100 µM | – | > 14.3

— ChEMBL document CHEMBL3351523 (Bioorg Med Chem, 2014)
